Test results: ChEMBL document CHEMBL3808362, “Affinity-Guided Design of Caveolin-1 Ligands for Deoligomerization” (J Med Chem, 2016)
Calls of active or inactive are those of the source. The calls are words filed in the database; no cut-off is given here. Peptide text beside a SMILES is read from it.

Key:
[1] = target: T1, Caveolin-1 (Homo sapiens) (UniProt Q03135); assay: Inhibition of oligomerization of human soluble full length variant CAV by dynamic light scattering analysis
T1 sequence (whole entry): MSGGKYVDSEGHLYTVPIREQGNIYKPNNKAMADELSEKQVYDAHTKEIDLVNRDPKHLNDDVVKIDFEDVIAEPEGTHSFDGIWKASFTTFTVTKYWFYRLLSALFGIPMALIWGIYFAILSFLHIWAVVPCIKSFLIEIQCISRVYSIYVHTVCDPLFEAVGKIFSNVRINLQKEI
Method in brief: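 CAV(FLV) oligomers were incubated with varied peptide concentrations. Dose dependence was followed by dynamic light scattering as the diameter of separate oligomeric peaks.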

[2] = target: T1, Caveolin-1 (Homo sapiens); assay: Inhibition of oligomerization of human soluble full length variant CAV at 10 uM by dynamic light scattering analysis in presence of TCEP
Method in brief: (§1)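 Soluble full-length CAV variant (CAV(FLV)) forms oligomers spontaneously. These were incubated with peptide, and particle size was measured by dynamic light scattering as average diameter and polydispersity. For line 7, incubation was under reducing conditions to disrupt the peptide's disulfide dimerization.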

[3] = target: T1, Caveolin-1 (Homo sapiens); assay: Binding affinity to rhodamine-labeled human CAV (1 to 104 residues) expressed in Escherichia coli BL21-DE3 by SPOT screening assay
Method in brief: (§2)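 Peptides synthesized on cellulose SPOT arrays with a double β-Ala linker, screened in duplicate sheets against rhodamine-labeled protein. Sheets were washed and blocked, and SPOT fluorescence was quantified as relative apparent binding. Signal from blank linker-only SPOTs was subtracted on each sheet.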

Gallus gallus = species on record: Gallus gallus; assay: Binding affinity to rhodamine-labeled hen egg white lysozyme by SPOT screening assay; method in brief: as §2
[4] = target: T1, Caveolin-1 (Homo sapiens); assay: Inhibition of oligomerization of human soluble full length variant CAV at 10 uM by dynamic light scattering analysis; method in brief: as §1
Albumin = Albumin (Bos taurus, UniProt P02769); assay: Binding affinity to rhodamine-labeled bovine serum albumin by SPOT screening assay; format: ADME; conditions: cattle, isolated protein; method in brief: as §2
Homo sapiens = species on record: Homo sapiens; assay: Binding affinity to rhodamine-labeled casein (unknown origin) by SPOT screening assay; method in brief: as §2
Caveolin-1 = target: T2, Caveolin-1 (Homo sapiens, UniProt Q03135); assay: Binding affinity to human CAV (1 to 104 residues) expressed in Escherichia coli BL21-DE3 by isothermal titration calorimetric analysis
T2 sequence (Q03135 whole entry): T1 sequence (whole entry)

Albumin, sequence (P02769 whole entry): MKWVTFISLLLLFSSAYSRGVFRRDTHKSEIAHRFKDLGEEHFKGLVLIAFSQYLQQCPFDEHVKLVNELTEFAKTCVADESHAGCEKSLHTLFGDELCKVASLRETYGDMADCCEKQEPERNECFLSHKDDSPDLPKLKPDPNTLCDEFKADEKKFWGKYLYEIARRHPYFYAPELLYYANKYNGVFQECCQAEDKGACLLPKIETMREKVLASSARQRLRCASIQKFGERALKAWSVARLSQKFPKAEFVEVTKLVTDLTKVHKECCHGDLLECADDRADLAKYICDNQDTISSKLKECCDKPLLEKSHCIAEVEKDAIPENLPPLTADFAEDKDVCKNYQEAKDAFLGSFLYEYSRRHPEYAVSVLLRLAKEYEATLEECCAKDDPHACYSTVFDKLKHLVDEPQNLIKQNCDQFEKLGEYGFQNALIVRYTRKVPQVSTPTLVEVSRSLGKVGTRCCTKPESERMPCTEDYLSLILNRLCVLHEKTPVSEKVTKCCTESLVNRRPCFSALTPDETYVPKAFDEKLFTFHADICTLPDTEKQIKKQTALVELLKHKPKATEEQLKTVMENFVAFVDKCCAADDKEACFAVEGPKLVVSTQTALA

Which inhibition [1] does the source give for `CSCC[C@H](NC(=O)[C@H](Cc1c[nH]c2ccccc12)NC(=O)[C@H](CO)NC(=O)[C@@H](N)CS)C(=O)N[C@@H](CCCNC(=N)N)C(=O)N[C@@H](CC(C)C)C(=O)N[C@@H](CCCCN)C(=O)O` (H-CSWMRLK-OH) here?
Its inhibition is “Dose-dependent effect”.

And the inhibition [2]?
Its inhibition is “inactive”.

What about the Activity [3] of the same molecule?
The Activity was “Active”.

What about the Activity (Gallus gallus) of the same molecule?
Its Activity is “inactive”.

What about the inhibition [4] of the same molecule?
The inhibition was “Active”.

And the Activity (Albumin)?
The Activity was “Not Active”.

And the Activity (Homo sapiens)?
The Activity was “inactive”.

For `CC[C@H](C)[C@H](NC(=O)[C@H](CC(C)C)NC(=O)[C@H](CO)NC(=O)[C@H](Cc1cnc[nH]1)NC(=O)[C@@H](NC(=O)[C@H](CC(C)C)NC(=O)[C@H](CO)NC(=O)[C@@H](NC(=O)[C@@H](N)Cc1ccc(O)cc1)[C@@H](C)O)[C@@H](C)CC)C(=O)N[C@@H](CCC(=O)O)C(=O)N[C@@H](CCC(=O)O)C(=O)N[C@@H](CO)C(=O)N[C@@H](CCC(N)=O)C(=O)N[C@@H](CC(N)=O)C(=O)N[C@@H](CCC(N)=O)C(=O)N[C@@H](CCC(N)=O)C(=O)N[C@@H](CCC(=O)O)C(=O)N[C@@H](CCCCN)C(=O)N[C@@H](CCC(N)=O)C(=O)N[C@@H](CCC(=O)O)C(=O)N[C@@H](CCCCN)C(=O)N[C@@H](CCC(=O)O)C(=O)N[C@@H](CC(C)C)C(=O)N[C@@H](CCSC)C(=O)N[C@@H](CCC(=O)O)C(=O)N[C@@H](CC(C)C)C(=O)N[C@@H](CCC(=O)O)C(=O)N[C@@H](CCCNC(=N)N)C(=O)N[C@@H](Cc1c[nH]c2ccccc12)C(=O)NCC(=O)N[C@@H](CO)C(=O)N[C@@H](CCSC)C(=O)N[C@@H](CC(C)C)C(=O)N[C@@H](CCCCN)C(=O)N[C@@H](CS)C(=O)N[C@@H](Cc1ccccc1)C(=O)O` (H-YTSLIHSLIEESQNQQEKQEKELMELERWGSMLKCF-OH), which Kd (Caveolin-1) is on record?
Its Kd is ≤ 155 nM.

`CSCC[C@H](NC(=O)[C@H](CO)NC(=O)CNC(=O)[C@H](Cc1c[nH]c2ccccc12)NC(=O)[C@@H](N)CCCNC(=N)N)C(=O)N[C@@H](CC(C)C)C(=O)N[C@@H](CCCCN)C(=O)N[C@@H](CS)C(=O)N[C@@H](Cc1ccccc1)C(=O)O` (H-RWGSMLKCF-OH) was tested. Which Activity [3] did it give?
Its Activity is “Active”.

How did the Activity [3] turn out when `CSCC[C@H](NC(=O)[C@H](CO)NC(=O)CNC(=O)[C@H](Cc1c[nH]c2ccccc12)NC(=O)[C@H](CCCNC(=N)N)NC(=O)[C@H](CCC(=O)O)NC(=O)[C@H](CC(C)C)NC(=O)[C@H](CCC(=O)O)NC(=O)[C@H](CCSC)NC(=O)[C@H](CC(C)C)NC(=O)[C@@H](N)CCC(=O)O)C(=O)N[C@@H](CC(C)C)C(=O)N[C@@H](CCCCN)C(=O)N[C@@H](CS)C(=O)N[C@@H](Cc1ccccc1)C(=O)O` (H-ELMELERWGSMLKCF-OH) was run?
Its Activity is “Active”.
